According to ChEMBL document CHEMBL1240465, “Prenylflavonoids and prenyl/alkyl-phloroacetophenones: synthesis and antitumour biological evaluation” (Eur J Med Chem, 2010):

Assays:
Type in all cases: functional, cell-based
HeLa = experiment: Cytotoxicity against human HeLa cells after 72 hrs by XTT assay
Procedure, shortened: (§1)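 Cells grown in DMEM (A549, HT-29, HeLa) or RPMI1640 (HL-60), both with 10% heat-inactivated fetal bovine serum, were exposed to compound across a concentration range for 72 h at 37 °C in humidified air/CO₂ (19/1), then read by XTT. Measurements were in triplicate. IC50 is the concentration giving 50% proliferation inhibition versus untreated controls, reported as mean ± S.D. of three independent determinations.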

HT-29 = experiment: Cytotoxicity against human HT-29 cells after 72 hrs by XTT assay; conditions: HT-29, 72 h
Procedure, shortened: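 Cells grown in DMEM (A549, HT-29, HeLa) or RPMI1640 (HL-60), both with 10% heat-inactivated fetal bovine serum, were exposed to compound across a concentration range for 72 h at 37 °C in humidified air/CO₂ (19/1), then read by XTT. Measurements were in triplicate.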

HL-60 = experiment: Cytotoxicity against human HL60 cells after 72 hrs by XTT assay; conditions: HL-60, 72 h; procedure, shortened: as §1
A549 = experiment: Cytotoxicity against human A549 cells after 72 hrs by XTT assay; conditions: A549, 72 h; procedure, shortened: as §1

SMILES | IC50 (HeLa) [µM] | IC50 (HT-29) [µM] | IC50 (HL-60) [µM] | IC50 (A549) [µM]
CC(=O)c1c(O)cc(O)c(C/C=C(\C)CCC=C(C)C)c1O | 21 | 19 | 19 | 20
CC(=O)c1c(O)cc2c(c1O)CCC(C)(CC/C=C(\C)CCC=C(C)C)O2 (stereo unspecified) | 30 | > 100 | 31 | > 100
CC(=O)c1c(OC/C=C(\C)CC/C=C(\C)CCC=C(C)C)cc(O)c(C/C=C(\C)CC/C=C(\C)CCC=C(C)C)c1O | > 100 | > 100 | 32 | > 100
CC(=O)c1c(O)cc(OC/C=C(\C)CC/C=C(\C)CCC=C(C)C)cc1O | 29 | 31 | 32 | 32
CC(=O)c1c(O)cc(O)c(C/C=C(\C)CC/C=C(\C)CCC=C(C)C)c1O | 13 | 18 | 14 | 22
CCCCCCCC/C=C\CCCCCCCCOc1cc(O)c(C(C)=O)c(O)c1 | 31 | 31 | 32 | 31
CCCCCCCC/C=C\CCCCCCCCOc1cc(O)cc(O)c1C(C)=O | 31 | > 100 | 32 | > 100
CCCCCCCC/C=C\CCCCCCCCc1c(O)cc(O)c(C(C)=O)c1O | > 100 | > 100 | > 100 | > 100
CCCCCCCCCCCCCCCCCCOc1cc(O)c(C(C)=O)c(O)c1 | > 100 | > 100 | > 100 | > 100
CCCCCCCCCCCCCCCCCCOc1cc(O)cc(O)c1C(C)=O | > 100 | > 100 | > 100 | > 100
CCCCCCCCCCCCCCCCCCc1c(O)cc(O)c(C(C)=O)c1O | 28 | 26 | 31 | 32
CC(C)=CCC/C(C)=C/COc1cc2oc(-c3ccccc3)cc(=O)c2c(O)c1C/C=C(\C)CCC=C(C)C | 30 | 32 | – | 32
CC(C)=CCC/C(C)=C/Cc1c(O)cc2oc(-c3ccccc3)cc(=O)c2c1O | 32 | 33 | – | 32
COc1ccc(-c2oc3cc(OC)cc(O)c3c(=O)c2OC)cc1 | 28 | 26 | – | 30
CC(=O)c1c(O)cc(O)cc1O [2,4,6-TRIHYDROXYACETOPHENONE] | > 100 | > 100 | > 100 | > 100
O=c1cc(-c2ccccc2)oc2cc(O)cc(O)c12 [CHRYSIN] | 29 | > 100 | – | > 100
C=C1CC[C@H]2C(C)(C)CCC[C@]2(C)[C@H]1CC/C(C)=C/Cc1c(O)cc2oc(-c3ccc(O)cc3)c(O)c(=O)c2c1O [DENTICULAFLAVONOL] | > 100 | > 100 | – | > 100
COc1cccc2c1C(=O)c1c(O)c3c(c(O)c1C2=O)C[C@@](O)(C(=O)CO)C[C@@H]3O[C@H]1C[C@H](N)[C@H](O)[C@H](C)O1 [DOXORUBICIN] | 0.29 | – | – | 0.26
COc1ccc(-c2oc3cc(O)cc(O)c3c(=O)c2OC)cc1 [ERMANIN] | 31 | 32 | – | 31
COc1ccc(-c2oc3cc(O)cc(O)c3c(=O)c2O)cc1 [KAEMPFERIDE] | 23 | 32 | – | 22
O=c1c(O)c(-c2ccc(O)cc2)oc2cc(O)cc(O)c12 [KAEMPFEROL] | > 100 | > 100 | – | > 100
CC(C)=CCC/C(C)=C/Cc1c(O)cc2oc(-c3ccc(O)cc3)c(O)c(=O)c2c1O [MACARANGIN] | > 100 | > 100 | – | > 100
COc1cc(O)c(C(C)=O)c(OC)c1 [XANTHOXYLIN] | > 100 | > 100 | > 100 | > 100
